Screening results deposited in PubChem by several laboratories.
Runt-SMMHC FRET – blocks binding of human RUNX1 Runt domain to CBFb-SMMHC | Cerulean-Runt/Venus-CBFb-SMMHC FRET ratio 530/480, 1 h | hit rate 0.74% among 220,000 | AID 1434 | inhibition, % at 20 µM;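 active = mean inhibition across duplicate retests at 20 µM reaching about 50%, limit read from the data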;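 note: 0% = DMSO wells and 100% = wells with excess untagged CBFb-SMMHC; inhibitors lower the FRET ratio by blocking Runt binding to CBFb-SMMHC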
TbHK1 inh – blocks Trypanosoma brucei hexokinase 1 activity; recombinant TbHK1, G6PDH-coupled NADH A340; inhibition, % at 10 µM; hit rate 0.11% among 220,000; AID 1430;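 active = inhibition of 50% or more in the single-dose primary screen; inactive = inhibition below 50%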
Runt-CBFb FRET – Runt domain-CBFb interaction inhibition | Q01196+Q13951 | Cerulean-Runt/Venus-CBFb FRET ratio 530/480, 1 h | inhibition, % at 20 µM | hit rate 0.46% among 220,000;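 active = inhibition over about 50% at 20 µM in the single-dose screen, limit read from the data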;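 note: 0% = DMSO wells and 100% = excess unlabeled CBFb competitor control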
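Assay system: Cerulean-Runt domain fusion protein, energy donor; Signal: fluorescence energy transfer, 422 nm excitation, 530/480 nm emission; Timing: 1 h compound exposure, room temperature; Control set: unlabeled CBFb; Medium: Tris buffer pH 7.5 with salts and BSA; Compound: single test concentration of 20 µM, 1% DMSO final; Probe or stimulus: Venus-CBFb 100 nM.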
Hck-Nef inh – blocks Nef-activated human Hck kinase; Recombinant Hck-YEEI plus Nef, Z-Lyte FRET kinase assay; inhibition, % at 20 µM; hit rate 0.68% among 220,000;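 active = Hck-Nef kinase inhibition above about 50%, limit read from the data; inactive = inhibition below that limit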;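 note: 0% = DMSO with Hck plus Nef and 100% = Hck alone without Nef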
Target sequence (P08631 whole entry, looked up): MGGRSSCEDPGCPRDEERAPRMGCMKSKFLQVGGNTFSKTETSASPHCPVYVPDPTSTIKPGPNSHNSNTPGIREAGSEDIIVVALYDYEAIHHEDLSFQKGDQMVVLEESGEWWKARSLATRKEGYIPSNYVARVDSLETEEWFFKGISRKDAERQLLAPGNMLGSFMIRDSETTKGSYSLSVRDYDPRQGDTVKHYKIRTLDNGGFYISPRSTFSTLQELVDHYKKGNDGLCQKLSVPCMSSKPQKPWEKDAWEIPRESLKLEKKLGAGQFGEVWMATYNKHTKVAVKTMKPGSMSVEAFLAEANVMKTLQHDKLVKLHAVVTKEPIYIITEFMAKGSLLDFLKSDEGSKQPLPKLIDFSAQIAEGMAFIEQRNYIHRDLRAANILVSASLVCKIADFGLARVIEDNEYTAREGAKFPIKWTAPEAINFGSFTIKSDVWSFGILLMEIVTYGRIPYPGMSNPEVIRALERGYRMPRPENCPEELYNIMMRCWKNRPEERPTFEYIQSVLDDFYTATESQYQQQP
RanGTP-Impb inh – inhibitors of RanGTP-importin-beta interaction, primary screen, biochemical, FRET, CFP-Ran, YFP-importin-beta, homogeneous. cell-free CFP-Ran/YFP-importin-beta FRET ratio. inhibition, % (concentration not given with the values). hit rate 1.1% among 300,000;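 active = more than half of the replicate wells show a fall in the fluorescence ratio signal beyond about 16%, limit read from the data, passing the limit was not always enough; inconclusive = exactly half of the replicate wells pass the set limit; inactive = fewer than half of replicates pass the limit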;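 note: 0% = DMSO wells and 100% = Ran loaded with GDP instead of GTP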
Numbers without * were called inactive. In the library only some 1.9% were active in any assay of this set; here they are far more common.

CCOC(=O)/C(C#N)=C/c1c(N2CCN(CC)CC2)nc2c(C)cccn2c1=O was read as RanGTP-Impb inh 98.8*.
`Nc1nc(-c2ccco2)nn1C(=O)c1ccc([N+](=O)[O-])cc1` gave Runt-SMMHC FRET 1.2, TbHK1 inh 0.7, Runt-CBFb FRET -1.8, Hck-Nef inh 21.3 and RanGTP-Impb inh -0.6.
Screening CC(C)n1nc(C(=O)Nc2nc3ccccc3[nH]2)c2ccccc2c1=O returned Runt-SMMHC FRET 1.6, TbHK1 inh -8.0, Runt-CBFb FRET 103.1*, Hck-Nef inh 19.0 and RanGTP-Impb inh -1.1.
Clc1ccsc1-c1csc(-c2cccnc2)n1 was read as Runt-SMMHC FRET -3.7, TbHK1 inh -7.9, Runt-CBFb FRET -3.3, Hck-Nef inh 1.0 and RanGTP-Impb inh 37.5*.
`Cc1sc(/C=C2\C(=O)ON=C2c2ccccc2)cc1Br` gave Runt-SMMHC FRET 3.5, TbHK1 inh 1.2, Runt-CBFb FRET -0.3, Hck-Nef inh 6.6 and RanGTP-Impb inh -3.1.
COC(=O)c1c(N2C(=O)Nc3ccccc3N2O)sc(C)c1C was read as Runt-SMMHC FRET -2.1, TbHK1 inh -8.3, Runt-CBFb FRET 1.0, Hck-Nef inh 18.4 and RanGTP-Impb inh -1.5.
`O=C1c2ccccc2C(=O)N1CCc1csc(NNc2nc(CCN3C(=O)c4ccccc4C3=O)cs2)n1` gave Runt-SMMHC FRET 4.2, TbHK1 inh 1.1, Hck-Nef inh 69.2* and RanGTP-Impb inh 3.3.
For CC1(C)CC(=O)C=C(Nc2ccc3c(c2)OCCO3)C1 the results were Runt-SMMHC FRET -2.7, TbHK1 inh -18.5, Runt-CBFb FRET -2.8, Hck-Nef inh 2.6 and RanGTP-Impb inh 25.8*.
`Cc1ccc2sc(NC(=O)CSc3nc(C)cc(C)c3C#N)nc2c1` gave Runt-SMMHC FRET 55.6*, TbHK1 inh 5.1, Runt-CBFb FRET 12.5, Hck-Nef inh 1.3 and RanGTP-Impb inh 8.3.
`CCCOc1ccc2c(c1)C(=NN=C(N)N)c1cc(OCCC)ccc1-2` gave RanGTP-Impb inh 3.0.
Screening CCOC(=O)N1CCN(S(=O)(=O)c2ccc(C(=O)Nc3sc4c(c3C#N)CCC4)cc2)CC1 returned Runt-SMMHC FRET -6.7, TbHK1 inh -10.4, Runt-CBFb FRET -4.9, Hck-Nef inh 3.0 and RanGTP-Impb inh 3.0.
`CCOc1ccc(NC(=O)CCC(=O)O)cc1` gave Runt-SMMHC FRET -0.1, TbHK1 inh -1.7, Runt-CBFb FRET 2.1, Hck-Nef inh 1.3 and RanGTP-Impb inh 24.3*.
Cc1nnc2sc(-c3ccc(NC(=O)c4ccc(-c5ccc(Cl)cc5Cl)o4)cc3)nn12 was read as TbHK1 inh -38.7, Hck-Nef inh 86.7* and RanGTP-Impb inh inconclusive.
Screening CCC(C)Oc1nc2c(c(=O)n(C)c(=O)n2C)n1C (stereo not drawn) returned Runt-SMMHC FRET 0.0, TbHK1 inh -5.7, Runt-CBFb FRET 1.1, Hck-Nef inh 16.6 and RanGTP-Impb inh -1.1.
Screening CCOC(=O)[C@@H]1[C@H]2COc3ccccc3[C@H]2N2C(=O)N(c3ccc(Cl)cc3)C(=O)[C@@]12C returned RanGTP-Impb inh 5.1.
For CCOC(=O)c1cc(C#N)c(SCC(=O)c2cc(C#N)c(SC)nc2C)[nH]c1=O the results were Runt-SMMHC FRET 35.5, TbHK1 inh -8.4, Runt-CBFb FRET 15.7, Hck-Nef inh 1.4 and RanGTP-Impb inh 60.4*.
For COc1ccccc1Nc1ccc(NC(=O)c2cccc([N+](=O)[O-])c2C)cc1 the results were RanGTP-Impb inh 0.0.
Screening CN(C)S(=O)(=O)c1cccc(C(=O)Nc2ccccc2[N+](=O)[O-])c1 returned Runt-SMMHC FRET -6.3, TbHK1 inh -7.6, Runt-CBFb FRET 0.8, Hck-Nef inh -0.9 and RanGTP-Impb inh 3.5.
For O=C(O)c1ccc[n+](Cc2ccc([N+](=O)[O-])cc2)c1 the results were RanGTP-Impb inh 12.3*.
`Cc1cc(N2CCN(C3CCCC3)CC2)n2c(nc3ccccc32)c1C#N` gave Runt-SMMHC FRET 53.1*, TbHK1 inh -4.2, Runt-CBFb FRET 31.7, Hck-Nef inh 11.2 and RanGTP-Impb inh 7.4.
For Cc1nn(C)cc1S(=O)(=O)N1CCCC(C(=O)O)C1 (stereo not drawn) the results were Runt-SMMHC FRET -1.8, TbHK1 inh -4.5, Runt-CBFb FRET 0.5, Hck-Nef inh 16.1 and RanGTP-Impb inh -4.2.
COc1ccccc1S(=O)(=O)Nc1cc(C)nn1-c1ccc(C)cc1 was read as RanGTP-Impb inh 2.0.
CCOC(=O)N1CCN(S(=O)(=O)c2ccc(C(=O)Nc3sc4c(c3C(=O)OC)CCN(C)C4)cc2)CC1 was read as RanGTP-Impb inh 8.7.
For Cc1cc(C)n2c(=S)[nH]nc2n1 the results were Runt-SMMHC FRET 59.3*, TbHK1 inh -13.7, Runt-CBFb FRET 11.0, Hck-Nef inh -2.8 and RanGTP-Impb inh 0.9.
Cc1ccc2c(c1)nnn2C1CCN(CC(=O)Nc2ccccc2N2CCOCC2)CC1 was read as Runt-SMMHC FRET 2.5, TbHK1 inh -4.3, Runt-CBFb FRET 83.6*, Hck-Nef inh -1.0 and RanGTP-Impb inh 4.3.
`O=c1cc(CSCc2ccc(Cl)cc2)[nH]c(=O)[nH]1` gave Runt-SMMHC FRET 0.6, TbHK1 inh -0.6, Runt-CBFb FRET 1.0, Hck-Nef inh -10.5 and RanGTP-Impb inh -0.5.
O=C(NC(=S)Nc1ccc(Cc2ccncc2)cc1)c1ccccc1F was read as Runt-SMMHC FRET -2.7, TbHK1 inh -0.4, Runt-CBFb FRET -3.4, Hck-Nef inh 34.9 and RanGTP-Impb inh -2.3.
`COc1cc2c(cc1OC)CN(CC(=O)Nc1ccc(F)cc1F)CC2` gave RanGTP-Impb inh 19.5*.
For CCOc1cc(C2C3=C(CCCC3=O)N(C)C3=C2C(=O)CCC3)cc(Cl)c1O the results were Runt-SMMHC FRET 49.6, TbHK1 inh -9.9, Runt-CBFb FRET 14.4, Hck-Nef inh 6.6 and RanGTP-Impb inh 6.4.
Screening S=C(N/N=C/c1ccco1)NC1CC2CCC1C2 (stereo not drawn) returned RanGTP-Impb inh 1.6.
CC(C)(C)c1cc(/C=N/NC(=O)Cc2nc3ccccc3[nH]2)cc(C(C)(C)C)c1O was read as Runt-SMMHC FRET 29.5, TbHK1 inh 5.6, Runt-CBFb FRET 12.9, Hck-Nef inh 10.5 and RanGTP-Impb inh 38.8*.
O=C(Cn1cnc([N+](=O)[O-])n1)NCCO was read as Runt-SMMHC FRET -2.6, TbHK1 inh -10.0, Runt-CBFb FRET -1.1, Hck-Nef inh 9.7 and RanGTP-Impb inh -4.7.
`O=[N+]([O-])c1ccc(C(=Nc2cccc3ccccc23)N2CCOCC2)cc1` gave Runt-SMMHC FRET -3.0, TbHK1 inh -5.3, Runt-CBFb FRET 1.7, Hck-Nef inh 0.6 and RanGTP-Impb inh 0.7.
Screening C=CCNC(=O)/C(C#N)=C/c1c(N2CC(C)OC(C)C2)nc2ccccn2c1=O (stereo not drawn) returned Runt-SMMHC FRET 77.2*, TbHK1 inh 19.3, Runt-CBFb FRET 4.0, Hck-Nef inh 10.4 and RanGTP-Impb inh 42.2*.
For CC1=NOC(=O)/C1=C\c1ccc(-c2cccc(Cl)c2)o1 the results were Runt-SMMHC FRET 55.4*, TbHK1 inh 15.9, Runt-CBFb FRET 20.7, Hck-Nef inh 7.1 and RanGTP-Impb inh 3.3.
For CCOc1ccc(C(=O)CCc2nc3ccccc3s2)cc1 the results were Runt-SMMHC FRET -0.4, TbHK1 inh 13.1, Runt-CBFb FRET -1.1, Hck-Nef inh 0.1 and RanGTP-Impb inh -0.3.
CC1(C)OC(c2ccccc2)=C/C(=C\C=N\NC(=O)c2ccncc2)O1 was read as Runt-SMMHC FRET -17.0, TbHK1 inh -39.4, Runt-CBFb FRET -5.8, Hck-Nef inh 5.2 and RanGTP-Impb inh 1.2.
`COc1ccccc1N(CC(=O)N/N=C/c1c(O)ccc2ccccc12)S(C)(=O)=O` gave Runt-SMMHC FRET 52.6*, TbHK1 inh -9.5, Runt-CBFb FRET 36.0, Hck-Nef inh 3.2 and RanGTP-Impb inh 1.7.
